Data set [1] has as its system Mycobacterium tuberculosis. As to the kind of experiment: Antimycobacterial activity against Mycobacterium tuberculosis H37Rv My 331/88 after 14 days by micromethod. It is filed as functional. The conditions noted are these: H37Rv My 331/88, 336 h. The method in brief: (§1)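 MIC micromethod in Šula's semisynthetic medium at 37 °C, read after 14 and 21 days. Compounds added as DMSO solutions at 500 down to 0.5 µM (twofold-type series: 500, 250, 125, 62.5, 32, 16, 8, 4, 2, 1, 0.5 µM). Isoniazid standard given in sterile water.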

The subject of data set [2] is Mycobacterium tuberculosis. Kind of data set: Antimycobacterial activity against Mycobacterium tuberculosis H37Rv My 331/88 after 21 days by micromethod. It is filed as functional. The conditions noted are these: H37Rv My 331/88, 504 h. The method in brief: as §1
Data set [3] relates to Mycobacterium avium. As to the kind of experiment: Antimycobacterial activity against Mycobacterium avium My 330/80 after 14 days by micromethod. The note with it: My 330/80, 336 h. The data set is classed as functional. Put shortly:
(§2)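 M. avium My 330/80 (collection strain) inoculated at 10^-5 dilution into Šula's semisynthetic medium. Compounds added from DMSO solutions at 500, 250, 125, 62.5, 32, 16, 8, 4, 2, 1 and 0.5 µM. MIC determined by micromethod at 37 °C, read after 14 and 21 days.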

For data set [4], the system named is Mycobacterium avium. Kind of data set: Antimycobacterial activity against Mycobacterium avium My 330/80 after 21 days by micromethod. The data set is classed as functional. The conditions noted are these: My 330/80, 504 h. The method in brief:
as §2

The test system of data set [5] is Mycobacterium kansasii. Kind of data set: Antimycobacterial activity against Mycobacterium kansasii isolate 235/80 after 7 days by micromethod. The data set is classed as functional. The conditions noted are these: isolate 235/80, 168 h. The method in brief: (§3)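 MIC in Šula's semisynthetic medium at 37 °C, read after 7, 14 and 21 days. Inoculum is strain dilution 10^-4; 235/80 is a collection strain and 6509/96 a clinical isolate. Compounds are added as DMSO solutions at 500, 250, 125, 62.5, 32, 16, 8, 4, 2, 1 and 0.5 µM. INH (in sterile water) and PAS are the reference drugs.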

For data set [6], the system named is Mycobacterium kansasii. Kind of data set: Antimycobacterial activity against Mycobacterium kansasii isolate 235/80 after 14 days by micromethod. The data set is classed as functional. The conditions noted are these: isolate 235/80, 336 h. The method in brief:
as §3

Data set [7] relates to Mycobacterium kansasii. As to the kind of experiment: Antimycobacterial activity against Mycobacterium kansasii isolate 235/80 after 21 days by micromethod. The data set is classed as functional. The conditions noted are these: isolate 235/80, 504 h. The method in brief:
as §3

Data set [8] has as its system Mycobacterium kansasii. Kind of data set: Antimycobacterial activity against Mycobacterium kansasii isolate 6509/96 after 7 days by micromethod. The data set is classed as functional. The note with it: isolate 6509/96, 168 h. The method in brief: as §3
For data set [9], the system named is Mycobacterium kansasii. As to the kind of experiment: Antimycobacterial activity against Mycobacterium kansasii isolate 6509/96 after 14 days by micromethod. The note with it: isolate 6509/96, 336 h. The data set is classed as functional. Put shortly: as §3
Data set [10] deals with Mycobacterium kansasii. As to the kind of experiment: Antimycobacterial activity against Mycobacterium kansasii isolate 6509/96 after 21 days by micromethod. The data set is classed as functional. The note with it: isolate 6509/96, 504 h. Put shortly: as §3
Data set [11] can be described thus: Cytotoxicity against human HepG2 cells assessed as reduction in cell viability after 24 hrs by MTS assay. The data set is classed as toxicity, cell-based. Put shortly:
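HepG2 cells (passages 33-37) are grown in MEM with 10% FBS, L-glutamine and non-essential amino acids. They are seeded at 1 × 10^4 cells/well and treated next day with 0.1-100 µM in triplicate for 24 h at 37 °C, 5% CO2. MTS reagent is added for 2 h and A490 read.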
On the technique in general: Formazan colour is commonly taken as a measure of viable cells.

Data set [12] in a line: Selectivity index, ratio of IC50 for human HepG2 cells to MIC for Mycobacterium tuberculosis H37Rv after 21 days. It is filed as toxicity, cell-based. The conditions noted are these: HepG2 cells versus Mycobacterium tuberculosis H37Rv, read-out: Selectivity Index. Put shortly:
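HepG2 cells (passages 33-37) seeded at 1 × 10^4 per well and treated next day with 0.1–100 µM in triplicate. After 24 h at 37 °C, 5% CO2, MTS reagent added for 2 h and absorbance read at 490 nm. IC50 taken from viability relative to untreated control, then divided by the 21-day H37Rv MIC.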

SMILES strings stand for the structures. Converted amounts (≈) assume the structure as drawn.

For `O=C(Nc1ccc(Cl)c(Cl)c1)c1ccc(Cl)cc1O`, the MIC – broadly, the lowest concentration that inhibits growth of the organism – in data set [1] was 4 µM (≈ 1.27 µg/mL); in data set [2], 4 µM (≈ 1.27 µg/mL); against Mycobacterium avium [3] it was 16 µM (≈ 5.07 µg/mL); against Mycobacterium avium [4] it was 16 µM (≈ 5.07 µg/mL); against Mycobacterium kansasii [5] it was 4 µM (≈ 1.27 µg/mL); against Mycobacterium kansasii [6], 8 µM (≈ 2.53 µg/mL). Moreover, the MIC with Mycobacterium kansasii [7] was determined as 8 µM (≈ 2.53 µg/mL); against Mycobacterium kansasii [8], 4 µM (≈ 1.27 µg/mL); with Mycobacterium kansasii [9], 4 µM (≈ 1.27 µg/mL); in the data set with Mycobacterium kansasii [10], 8 µM (≈ 2.53 µg/mL). The IC50 (commonly the concentration at which inhibition is half-maximal) at 24 h in data set [11] worked out at 2.23 µM. In addition, the selectivity ratio at 504 h in [12] came to 0.56.
Regarding `O=C(Nc1ccc(Br)cc1)c1ccc(Cl)cc1O`, the MIC came out at 4 µM (≈ 1.31 µg/mL) in data set [1]; 4 µM (≈ 1.31 µg/mL) in [2]; 16 µM (≈ 5.23 µg/mL) against Mycobacterium avium [3]; 16 µM (≈ 5.23 µg/mL) in the data set with Mycobacterium avium [4]; 4 µM (≈ 1.31 µg/mL) with Mycobacterium kansasii [5]; 4 µM (≈ 1.31 µg/mL) against Mycobacterium kansasii [6]. In addition, the MIC with Mycobacterium kansasii [7] worked out at 4 µM (≈ 1.31 µg/mL); with Mycobacterium kansasii [8], 4 µM (≈ 1.31 µg/mL); against Mycobacterium kansasii [9], 8 µM (≈ 2.61 µg/mL); against Mycobacterium kansasii [10], 8 µM (≈ 2.61 µg/mL). The IC50 at 24 h in data set [11] was found to be 3.24 µM. In addition, the selectivity ratio at 504 h in data set [12] was found to be 0.81.
As to `O=C(Nc1ccc(C(F)(F)F)cc1)c1ccc(Cl)cc1O`, the MIC in data set [1] stood at 4 µM (≈ 1.26 µg/mL); in [2], 4 µM (≈ 1.26 µg/mL); in the data set on Mycobacterium avium [3] it was 8 µM (≈ 2.53 µg/mL); against Mycobacterium avium [4] it was 8 µM (≈ 2.53 µg/mL); against Mycobacterium kansasii [5], 2 µM (≈ 0.631 µg/mL); in the data set on Mycobacterium kansasii [6], 4 µM (≈ 1.26 µg/mL). In addition, the MIC worked out at 4 µM (≈ 1.26 µg/mL) in the data set with Mycobacterium kansasii [7], 2 µM (≈ 0.631 µg/mL) in the data set with Mycobacterium kansasii [8], 2 µM (≈ 0.631 µg/mL) against Mycobacterium kansasii [9] and 4 µM (≈ 1.26 µg/mL) against Mycobacterium kansasii [10]. In addition, the IC50 at 24 h in data set [11] came to 2.64 µM. In addition, the selectivity ratio at 504 h in data set [12] was 0.66.
Take `O=C(Nc1ccc(C(F)(F)F)cc1)c1cc(Cl)ccc1O`: the MIC in data set [1] turned out to be 2 µM (≈ 0.631 µg/mL); in [2], 2 µM (≈ 0.631 µg/mL); against Mycobacterium avium [3], 8 µM (≈ 2.53 µg/mL); against Mycobacterium avium [4] it was 8 µM (≈ 2.53 µg/mL); against Mycobacterium kansasii [5] it was 1 µM (≈ 0.316 µg/mL); with Mycobacterium kansasii [6], 1 µM (≈ 0.316 µg/mL). For the same compound, the MIC was determined as 1 µM (≈ 0.316 µg/mL) with Mycobacterium kansasii [7], 2 µM (≈ 0.631 µg/mL) in the data set on Mycobacterium kansasii [8], 2 µM (≈ 0.631 µg/mL) against Mycobacterium kansasii [9] and 2 µM (≈ 0.631 µg/mL) in the data set on Mycobacterium kansasii [10].
Consider `O=C(Nc1cc(C(F)(F)F)cc(C(F)(F)F)c1)c1ccc(Cl)cc1O`, for which the MIC was 4 µM (≈ 1.53 µg/mL) in data set [1]; 4 µM (≈ 1.53 µg/mL) in data set [2]; 16 µM (≈ 6.14 µg/mL) in the data set on Mycobacterium avium [3]; 16 µM (≈ 6.14 µg/mL) in the data set with Mycobacterium avium [4]; 8 µM (≈ 3.07 µg/mL) against Mycobacterium kansasii [5]; 8 µM (≈ 3.07 µg/mL) in the data set with Mycobacterium kansasii [6]. Also, the MIC was 16 µM (≈ 6.14 µg/mL) in the data set on Mycobacterium kansasii [7], 8 µM (≈ 3.07 µg/mL) against Mycobacterium kansasii [8], 8 µM (≈ 3.07 µg/mL) in the data set with Mycobacterium kansasii [9] and 8 µM (≈ 3.07 µg/mL) in the data set with Mycobacterium kansasii [10]. The IC50 at 24 h in data set [11] came out at 9.55 µM. The selectivity ratio at 504 h in data set [12] is 2.39.
For `O=C(Nc1ccc(Br)cc1)c1ccc(Br)cc1O`, the MIC is 2 µM (≈ 0.742 µg/mL) in data set [1]; 4 µM (≈ 1.48 µg/mL) in data set [2]; 16 µM (≈ 5.94 µg/mL) in the data set on Mycobacterium avium [3]; 16 µM (≈ 5.94 µg/mL) in the data set on Mycobacterium avium [4]; 4 µM (≈ 1.48 µg/mL) against Mycobacterium kansasii [5]; 8 µM (≈ 2.97 µg/mL) against Mycobacterium kansasii [6]. The MIC with Mycobacterium kansasii [7], against Mycobacterium kansasii [8], with Mycobacterium kansasii [9] and against Mycobacterium kansasii [10] was 8 µM (≈ 2.97 µg/mL) each time. In data set [11], the IC50 at 24 h amounted to 7.59 µM. Further, the selectivity ratio at 504 h in [12] was 1.9.
Turning to `Nc1ccc(C(=O)O)c(O)c1` [AMINOSALICYLIC ACID], the MIC in [1] was determined as 62.5 µM (≈ 9.57 µg/mL); in [2] it was 62.5 µM (≈ 9.57 µg/mL); in the data set with Mycobacterium avium [3], 32 µM (≈ 4.9 µg/mL); against Mycobacterium avium [4], 125 µM (≈ 19.1 µg/mL); against Mycobacterium kansasii [5], 125 µM (≈ 19.1 µg/mL); with Mycobacterium kansasii [6] it was 1000 µM (≈ 153 µg/mL). Moreover, the MIC with Mycobacterium kansasii [7] is more than 1000 µM; against Mycobacterium kansasii [8], 32 µM (≈ 4.9 µg/mL); against Mycobacterium kansasii [9], 125 µM (≈ 19.1 µg/mL); with Mycobacterium kansasii [10], 500 µM (≈ 76.6 µg/mL).
Turning to `NNC(=O)c1ccncc1` [ISONIAZID], the MIC was 0.5 µM (≈ 0.0686 µg/mL) in data set [1]; 1 µM (≈ 0.137 µg/mL) in data set [2]; more than 250 µM in the data set on Mycobacterium avium [3]; more than 250 µM against Mycobacterium avium [4]; more than 250 µM in the data set with Mycobacterium kansasii [5]; more than 250 µM with Mycobacterium kansasii [6]. Also, the MIC is more than 250 µM with Mycobacterium kansasii [7], 4 µM (≈ 0.549 µg/mL) with Mycobacterium kansasii [8], 8 µM (≈ 1.1 µg/mL) in the data set on Mycobacterium kansasii [9] and 8 µM (≈ 1.1 µg/mL) in the data set with Mycobacterium kansasii [10].
